Active and inactive are the calls of the source. No cut-off for these calls is given here.
How the values were obtained:
[1] = biological target: T1, Diacylglycerol lipase-alpha (Mus musculus) (UniProt Q6WQJ1); experiment: Inhibition of mouse DAGLalpha expressed in HEK293T cell membrane using [14C]SAG substrate at 1000 nM by scintillation counting based radio-TLC assay; assay type: cell membranes; conditions: HEK-293T
T1 sequence (whole entry): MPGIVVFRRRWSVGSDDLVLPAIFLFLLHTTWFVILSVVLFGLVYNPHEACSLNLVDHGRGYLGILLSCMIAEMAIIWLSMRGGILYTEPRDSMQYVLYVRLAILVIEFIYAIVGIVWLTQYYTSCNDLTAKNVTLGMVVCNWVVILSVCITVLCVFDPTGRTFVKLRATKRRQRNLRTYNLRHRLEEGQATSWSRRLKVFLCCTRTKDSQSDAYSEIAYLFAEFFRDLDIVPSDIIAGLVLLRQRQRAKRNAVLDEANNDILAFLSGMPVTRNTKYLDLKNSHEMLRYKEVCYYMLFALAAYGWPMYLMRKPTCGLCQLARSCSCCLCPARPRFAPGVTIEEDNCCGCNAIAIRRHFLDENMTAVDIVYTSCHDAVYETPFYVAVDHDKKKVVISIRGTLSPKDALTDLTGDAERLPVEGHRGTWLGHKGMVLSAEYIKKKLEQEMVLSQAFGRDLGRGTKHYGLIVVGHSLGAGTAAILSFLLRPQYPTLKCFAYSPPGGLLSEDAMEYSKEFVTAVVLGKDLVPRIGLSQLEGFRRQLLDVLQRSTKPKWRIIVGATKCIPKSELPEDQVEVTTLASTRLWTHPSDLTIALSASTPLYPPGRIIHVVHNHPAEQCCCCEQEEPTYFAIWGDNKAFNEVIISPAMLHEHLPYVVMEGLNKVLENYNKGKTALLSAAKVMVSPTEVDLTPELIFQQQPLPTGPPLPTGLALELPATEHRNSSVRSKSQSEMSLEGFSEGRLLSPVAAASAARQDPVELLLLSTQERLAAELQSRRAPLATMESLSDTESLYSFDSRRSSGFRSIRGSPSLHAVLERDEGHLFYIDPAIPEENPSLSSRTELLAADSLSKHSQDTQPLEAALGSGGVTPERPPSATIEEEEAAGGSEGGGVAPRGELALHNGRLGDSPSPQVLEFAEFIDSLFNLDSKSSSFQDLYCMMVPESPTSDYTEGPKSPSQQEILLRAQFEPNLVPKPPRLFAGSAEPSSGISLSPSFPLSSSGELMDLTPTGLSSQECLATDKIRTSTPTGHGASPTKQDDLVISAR

[2] = Inhibition of porcine pancreatic lipase type 2 by FRET assay; design: species or system Sus scrofa
Summary of the method: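 Purified enzymes: bacterial lipoprotein lipase (0.46 μg) or porcine pancreatic lipase type II (1.0 μg, suspended in 1:9 DMSO/water). Run in 50 mM Tris pH 7.4 with 10 mM CaCl2. Substrate was the pyrene-dinitrophenyl ether lipid FRET reporter at 25 μM, with compounds screened at 10 μM. Fluorescence was read at ex 320/em 400 nm, and percent inhibition was taken at 1.5 h; n = 1 or 2.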

[3] = biological target: T2, Diacylglycerol lipase-alpha (Homo sapiens) (UniProt Q9Y4D2); experiment: Inhibition of human DAGLalpha expressed in HEK293T cell membrane using [14C]SAG substrate at 10 uM in detergent free solution by scintillation counting based radio-TLC assay; conditions: HEK-293T
T2 sequence (whole entry): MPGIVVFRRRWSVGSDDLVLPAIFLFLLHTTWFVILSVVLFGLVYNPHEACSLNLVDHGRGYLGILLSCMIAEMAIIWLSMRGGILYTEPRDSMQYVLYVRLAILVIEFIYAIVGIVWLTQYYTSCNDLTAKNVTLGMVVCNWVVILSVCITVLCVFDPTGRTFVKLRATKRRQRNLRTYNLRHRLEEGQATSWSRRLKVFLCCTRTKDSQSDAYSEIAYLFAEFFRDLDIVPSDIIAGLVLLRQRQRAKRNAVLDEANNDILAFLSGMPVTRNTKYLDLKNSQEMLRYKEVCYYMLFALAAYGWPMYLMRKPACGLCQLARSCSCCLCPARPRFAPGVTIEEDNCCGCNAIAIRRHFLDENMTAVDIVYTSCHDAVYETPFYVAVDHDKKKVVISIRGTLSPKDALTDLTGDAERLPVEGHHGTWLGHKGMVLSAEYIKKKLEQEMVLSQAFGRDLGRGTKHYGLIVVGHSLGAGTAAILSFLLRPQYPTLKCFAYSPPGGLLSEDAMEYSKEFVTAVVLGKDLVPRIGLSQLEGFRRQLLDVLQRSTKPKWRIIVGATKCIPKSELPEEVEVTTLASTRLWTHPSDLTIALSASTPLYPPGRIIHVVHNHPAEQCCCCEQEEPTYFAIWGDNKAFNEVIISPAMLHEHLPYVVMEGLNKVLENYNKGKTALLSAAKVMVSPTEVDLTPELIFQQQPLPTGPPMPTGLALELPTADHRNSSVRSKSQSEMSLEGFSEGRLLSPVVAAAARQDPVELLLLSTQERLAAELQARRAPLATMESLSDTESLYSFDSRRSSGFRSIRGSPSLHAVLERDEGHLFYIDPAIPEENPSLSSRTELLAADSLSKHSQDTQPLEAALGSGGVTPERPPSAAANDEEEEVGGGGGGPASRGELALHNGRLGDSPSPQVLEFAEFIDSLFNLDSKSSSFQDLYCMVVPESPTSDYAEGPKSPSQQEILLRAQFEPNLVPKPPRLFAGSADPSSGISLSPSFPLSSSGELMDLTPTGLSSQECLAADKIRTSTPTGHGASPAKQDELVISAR

[4] = biological target: T2, Diacylglycerol lipase-alpha (Homo sapiens); experiment: Inhibition of human DAGLalpha expressed in HEK293T cell membrane using [14C]SAG substrate at 10 uM using JZL184 pretreated protein in detergent free solution by […]; assay type: cell-based; conditions: HEK-293T
[5] = biological target: T2, Diacylglycerol lipase-alpha (Homo sapiens); experiment: Inhibition of human DAGLalpha expressed in HEK293T cell membrane using [14C]SAG substrate at 10 uM in presence of 0.015% Triton X-100 by scintillation counting based radio-TLC assay; assay type: cell membranes; conditions: HEK-293T
Summary of the method: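 Sonicated HEK293T protein (100 μg) in 50 mM Tris pH 7.4 with 10 mM CaCl2. Inhibitor in DMSO (10% DMSO standard) preincubated 15 min at 37 °C. [14C]SAG was added to 20 μM final for 20 min at 37 °C, with Triton X-100 where the line states it. Quenched with 2:1 CHCl3/MeOH. Silica TLC in CHCl3/MeOH/NH4OH 86:14:0.75, then 12 h phosphorimaging. Activity = (2-AG+AA)/(2-AG+AA+SAG). Background-subtracted; n=1–2.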

Work on CCCCCCCCCCC[C@@H](C[C@@H]1OC(=O)[C@H]1CCCCCC)OC(=O)[C@@H](NC=O)[C@H](C)CC yielded an inhibition [1] of 88%.

With CCCCCCCCCCC[C@@H](C[C@@H]1OC(=O)[C@H]1CCCCCC)OC(=O)[C@H](NC=O)[C@H](C)CC the inhibition [1] was 69%.

In the case of CCCCCCCCCCC[C@@H](C[C@@H]1OC(=O)[C@H]1CCCCCC)OC(=O)[C@H](CC(C)C)NC=O [ORLISTAT], the IC50 [2] is reported as < 1 nM and the inhibition [3] is reported as 100%.

CCCCCCCCCCC[C@@H](C[C@@H]1OC(=O)[C@H]1CCCCCC)OC(=O)[C@H](NC=O)[C@@H](C)CC showed an inhibition [1] of 75%.

CCCCCCCCCCC[C@@H](C[C@@H]1OC(=O)[C@H]1CCCCCC)OC(=O)[C@@H](NC=O)[C@@H](C)CC showed an inhibition [1] of 96%.

In the case of O=C(Oc1ccc([N+](=O)[O-])cc1)N1CCC(C(O)(c2ccc3c(c2)OCO3)c2ccc3c(c2)OCO3)CC1, the inhibition [4] is reported as 44%, the inhibition [5] is reported as 37% and the inhibition [3] is reported as “inactive”.

With CCCCCCCCCCC[C@@H](C[C@@H]1OC(=O)[C@H]1CCCCCC)OC(=O)[C@H](CC)NC=O the inhibition [1] was 96%.

From ChEMBL document CHEMBL2169869, “Assay and inhibition of diacylglycerol lipase activity” (Bioorg Med Chem Lett, 2012)
